Molecules are shown by their SMILES. The source made the active and inactive calls. The rule behind the calls is not given here.

Assay [1] addresses T1, Phospholipase A2, membrane associated (Homo sapiens) (UniProt P14555).
T1 sequence (whole entry): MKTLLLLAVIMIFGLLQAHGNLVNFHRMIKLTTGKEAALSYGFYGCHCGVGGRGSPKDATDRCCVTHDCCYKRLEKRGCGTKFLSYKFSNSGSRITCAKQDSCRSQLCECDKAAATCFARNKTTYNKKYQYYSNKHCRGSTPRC
Description: Inhibition of sPLA2-IIA (unknown origin)-integrin alphaVbeta3 interaction in human K562 cells pretreated for 30 mins to immobilized sPLA2 before adding cells by phosphatase assay relative to BSA. The assay is classed as cell-based. The gist of the method:
(§1)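 Wells coated with sPLA2-IIA and blocked with BSA were preincubated with compound (10 to 500 μM) for 30 min. Integrin αvβ3-transfected K562 erythroleukemia cells were then added for 1 h at 37 °C, and bound cells were quantified by phosphatase assay. IC50 and maximum inhibition were derived from dose-response experiments.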

The target in assay [2] is T2, Disintegrin and metalloproteinase domain-containing protein 15 (Homo sapiens) (UniProt Q13444).
T2 sequence (whole entry): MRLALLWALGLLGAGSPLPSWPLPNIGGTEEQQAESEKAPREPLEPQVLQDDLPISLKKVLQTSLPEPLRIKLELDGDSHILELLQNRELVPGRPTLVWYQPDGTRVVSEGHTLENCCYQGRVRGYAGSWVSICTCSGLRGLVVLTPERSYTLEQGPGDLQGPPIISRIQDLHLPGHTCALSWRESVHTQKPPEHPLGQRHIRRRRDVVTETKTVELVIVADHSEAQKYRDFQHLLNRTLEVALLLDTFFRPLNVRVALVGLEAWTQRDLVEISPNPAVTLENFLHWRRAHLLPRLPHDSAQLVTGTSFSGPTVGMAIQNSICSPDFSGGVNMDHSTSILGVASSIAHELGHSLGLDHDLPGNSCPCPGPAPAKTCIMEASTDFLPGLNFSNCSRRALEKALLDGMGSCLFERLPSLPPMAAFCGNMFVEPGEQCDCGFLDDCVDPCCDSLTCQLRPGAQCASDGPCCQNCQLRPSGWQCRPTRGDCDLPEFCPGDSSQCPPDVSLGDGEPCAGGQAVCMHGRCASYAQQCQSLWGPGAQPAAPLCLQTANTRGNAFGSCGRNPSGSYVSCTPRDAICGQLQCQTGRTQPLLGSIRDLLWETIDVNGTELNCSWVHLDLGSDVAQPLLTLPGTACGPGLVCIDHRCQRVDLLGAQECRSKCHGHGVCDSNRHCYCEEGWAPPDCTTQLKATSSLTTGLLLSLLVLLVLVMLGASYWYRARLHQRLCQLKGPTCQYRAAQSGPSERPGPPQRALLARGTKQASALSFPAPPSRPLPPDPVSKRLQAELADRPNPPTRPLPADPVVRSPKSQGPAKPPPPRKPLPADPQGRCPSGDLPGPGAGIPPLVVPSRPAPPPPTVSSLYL
Description: Inhibition of ADAM15 (unknown origin)-integrin alphaVbeta3 interaction in human K562 cells pretreated at 200 uM for 30 mins to immobilized sPLA2 before adding cells by phosphatase assay. The assay is classed as cell-based. The gist of the method: (§2)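 Specificity adhesion assay using αvβ3-transfected K562 cells. Wells were coated with either ADAM15 or sPLA2-IIA and blocked with BSA. Compound was used at 200 μM. Adherent cells were quantified by phosphatase assay. Means ± S.E., n=3.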

Assay [3] concerns the target T3, Phospholipase A2, membrane associated (Homo sapiens, UniProt P14555).
T3 sequence (P14555 whole entry): T1 sequence (whole entry)
Put plainly: Inhibition of sPLA2-IIA (unknown origin)-integrin alphaVbeta3 interaction in human K562 cells pretreated for 30 mins to immobilized sPLA2 before adding cells by phosphatase assay. Type of assay: cell-based. The gist of the method:
as §1

Assay [4] concerns U-937. Put plainly: Inhibition of sPLA2-IIA R47E/R100E mutant (unknown origin)-induced migration of human U937 cells after 20 hrs by chemotaxis assay. The assay is classed as cell-based.
In assay [5] the target is T1, Phospholipase A2, membrane associated (Homo sapiens). Put plainly: Inhibition of sPLA2-IIA (unknown origin)-induced migration of human U937 cells after 20 hrs by chemotaxis assay. Type of assay: cell-based. The settings on record: U-937. The gist of the method:
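Modified Boyden chamber (Transwell) chemotaxis assay. The lower chamber held sPLA2-IIA (40 ng/ml) with compound (4 to 16 μM), and U937 monocytic cells were placed in the upper chamber for 20 h at 37 °C. Migrated cells were counted. Means ± SE, n=4.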

For assay [6] the target is unchanged. Description: Inhibition of sPLA2-IIA (unknown origin)-integrin alphaVbeta3 interaction in human K562 cells pretreated at 200 uM for 30 mins to immobilized sPLA2 before adding cells by phosphatase assay. The assay is classed as cell-based. The method, boiled down:
as §2

Assay [7] has as its system U-937. Put plainly: Inhibition of sPLA2-IIA (unknown origin)-induced migration of human U937 cells after 20 hrs by chemotaxis assay.

As to `N=C(N)NCCC[C@@H](NC(=O)CN)C(=O)NCC(=O)N[C@H](CC(=O)O)C(=O)N[C@H](CC(=O)O)C(=O)N[C@H](CC(=O)O)C(=O)O`, the Imax result in assay [1] was “inactive”.
In the case of `CC[C@H](C)[C@H](NC(=O)[C@@H](CC(=O)O)NC(=O)[C@H](Cc1c[nH]c2ccccc12)NC(=O)[C@H](C)NC(=O)c1cc(-c2sc(NC(=O)c3ccccc3)nc2C)n[nH]1)C(=O)O`, the inhibition entry in assay [2] and in assay [4] was “inactive” in each case. Besides, the IC50 (as a rule, the concentration needed to halve the response being measured) in assay [3] came to 20 µM. Further, the inhibition result in assay [5] was “Dose-dependent effect”. Moreover, the Imax in assay [1] was determined as 85%. Besides, the inhibition result in assay [6] is “Active”.
With `Cc1nc(NC(=O)c2ccccc2)sc1-c1cc(C(=O)NCC(=O)N[C@H](CCCN=C(N)N)C(=O)NCC(=O)N[C@H](CC(=O)O)C(=O)O)[nH]n1`, the IC50 in assay [3] came out at 155 µM.
As to `Cc1nc(NC(=O)c2ccccc2)sc1-c1cc(C(=O)NCC(=O)N[C@H](CCCNC(=N)N)C(=O)NCC(=O)N[C@H](CC(=O)O)C(=O)N[C@H](CC(=O)O)C(=O)O)[nH]n1`, in assay [1], the Imax result is “inactive”.
Turning to `C[C@H](NC(=O)[C@H](CCCCN)NC(=O)[C@H](Cc1ccc(O)cc1)NC(=O)[C@H](Cc1cnc[nH]1)NC(=O)c1cnccn1)C(=O)N[C@H](CC(N)=O)C(=O)N[C@H](C(=O)O)[C@@H](C)O`, the Imax in assay [1] is < 30%.
Take `CC(C)[C@H](NC(=O)CC1NC(=O)NC1=O)C(=O)N[C@H](CC(N)=O)C(=O)N[C@@H](Cc1c[nH]c2ccccc12)C(=O)N1CCC[C@H]1C(=O)N[C@@H](CCC(N)=O)C(=O)N[C@@H](CCC(N)=O)C(=O)O` (stereo partly specified): the Imax in assay [1] is < 30%.
`N=C(N)NCCC[C@@H](NC(=O)c1csc(-c2ccccn2)n1)C(=O)N[C@@H](Cc1c[nH]c2ccccc12)C(=O)N[C@@H](CCC(=O)O)C(=O)N[C@H](Cc1ccccc1)C(=O)O`: the Imax in assay [1] is < 30%.
In the case of `Cc1nc(NC(=O)c2ccccc2)sc1-c1cc(C(=O)NCC(=O)N[C@H](CCCN=C(N)N)C(=O)O)[nH]n1`, the IC50 in assay [3] was found to be 262 µM.
Consider `Cc1nc(NC(=O)c2ccccc2)sc1-c1cc(C(=O)NCC(=O)N[C@H](CCCNC(=N)N)C(=O)NCC(=O)N[C@H](CC(=O)O)C(=O)O)[nH]n1`, for which the Imax in assay [1] amounted to 87%.
With `Cc1nc(NC(=O)c2ccccc2)sc1-c1cc(C(=O)N[C@@H](C)C(=O)N[C@@H](Cc2c[nH]c3ccccc23)C(=O)O)[nH]n1`, in assay [1], the Imax result is “inactive”.
On to `C[C@H](NC(=O)[C@@H](CCCNC(=N)N)NC(=O)[C@@H](CC(N)=O)NC(=O)[C@@H](CCCNC(=N)N)NC(=O)[C@@H](Cc1ccccc1)NC(=O)c1ccc2nn3c(c2c1)OCc1cc(Cl)ccc1-3)C(=O)N[C@@H](Cc1ccc(O)cc1)C(=O)O`, for which the IC50 in assay [3] is 85 µM. In addition, the Imax in assay [1] turned out to be 71%.
Turning to `CC(C)[C@H](NC(=O)[C@@H]1CCCN1C(=O)[C@@H](CC(N)=O)NC(=O)[C@@H](CCCNC(=N)N)NC(=O)[C@H](CCCCN)NC(=O)[C@H](Cc1c[nH]c2ccccc12)NC(=O)c1csc(-c2ccccn2)n1)C(=O)O`, in assay [1], the Imax was < 30%.
With `Cc1nc(NC(=O)c2ccccc2)sc1-c1cc(C(=O)N[C@@H](C)C(=O)O)[nH]n1`, in assay [1], the Imax result is “inactive”.
On to `Cc1nc(NC(=O)c2ccccc2)sc1-c1cc(C(=O)NCC(=O)N[C@H](CCCNC(=N)N)C(=O)O)[nH]n1`, for which, in assay [1], the Imax turned out to be 77%.
Take `Cc1nc(NC(=O)c2ccccc2)sc1-c1cc(C(=O)O)[nH]n1`: the Imax entry in assay [1] was “inactive”.
For `Cc1nc(NC(=O)c2ccccc2)sc1-c1cc(C(=O)NCC(=O)N[C@H](CCCN=C(N)N)C(=O)NCC(=O)N[C@H](CC(=O)O)C(=O)N[C@H](CC(=O)O)C(=O)N[C@H](CC(=O)O)C(=O)O)[nH]n1`, the half-maximal inhibitory concentration (IC50) in assay [3] was determined as 71 µM.
On to `Cc1nc(NC(=O)c2ccccc2)sc1-c1cc(C(=O)NCC(=O)N[C@H](CCCNC(=N)N)C(=O)NCC(=O)O)[nH]n1`, for which, in assay [1], the Imax came out at 81%.
On the same count and under the same terms, then `Cc1nc(NC(=O)c2ccccc2)sc1-c1cc(C(=O)NCC(=O)O)[nH]n1`, with 98%.
As to `Cc1nc(NC(=O)c2ccccc2)sc1-c1cc(C(=O)NCC(=O)N[C@H](CCCNC(=N)N)C(=O)NCC(=O)N[C@H](CC(=O)O)C(=O)N[C@H](CC(=O)O)C(=O)N[C@H](CC(=O)O)C(=O)O)[nH]n1`, the inhibition entry in assay [2] and in assay [7] was “inactive” throughout. Moreover, the Imax in assay [1] stood at 93%. Also, in assay [6], the inhibition result was “Active”.
Turning to `Cc1nc(NC(=O)c2ccccc2)sc1-c1cc(C(=O)N[C@@H](C)C(=O)N[C@@H](Cc2c[nH]c3ccccc23)C(=O)N[C@H](CC(=O)O)C(=O)O)[nH]n1`, in assay [1], the Imax entry was “inactive”.
Regarding `Cc1nc(NC(=O)c2ccccc2)sc1-c1cc(C(=O)NCC(=O)N[C@H](CCCN=C(N)N)C(=O)NCC(=O)O)[nH]n1`, in assay [3], the IC50 was 217 µM.
`CC[C@H](C)[C@H](NC(=O)[C@@H](CC(=O)O)NC(=O)[C@H](Cc1c[nH]c2ccccc12)NC(=O)[C@H](C)N)C(=O)O`: in assay [1], the Imax entry is “inactive”.

The values above are taken from ChEMBL document CHEMBL2331538, “Identification of inhibitors against interaction between pro-inflammatory sPLA2-IIA protein and integrin αvβ3” (Bioorg Med Chem Lett, 2013).
